Assay results as given in article PMC4716659 (European journal of medicinal chemistry, 2015).
Values after ≈ are worked out from the molar mass of the structure shown. “Also recorded” adds a separate entry of the source.

How the values were obtained:
S. aureus NRS107 (MRSA) [1] = assay: MIC, broth microdilution; format: cell-based, Staphylococcus aureus
S. aureus VRS1 (VRSA) [2] = assay: MBC, plating onto TSA; format: cell-based, Staphylococcus aureus
S. aureus VRS1 (VRSA) [3] = assay: MIC, broth microdilution; format: cell-based, Staphylococcus aureus
S. aureus USA300 (MRSA) [4] = assay: MBC, plating onto TSA; format: cell-based, Staphylococcus aureus
S. aureus VRS4 (VRSA) [5] = assay: MIC, broth microdilution; format: cell-based, Staphylococcus aureus
S. aureus VRS4 (VRSA) [6] = assay: MBC, plating onto TSA; format: cell-based, Staphylococcus aureus
S. aureus VRS5 (VRSA) [7] = assay: MIC, broth microdilution; format: cell-based, Staphylococcus aureus
S. aureus NRS19 (VISA) [8] = assay: MBC, plating onto TSA; format: cell-based, Staphylococcus aureus
S. aureus NRS119 (MRSA) [9] = assay: MBC, plating onto TSA; format: cell-based, Staphylococcus aureus
S. aureus USA500 (MRSA) [10] = assay: MBC, plating onto TSA; format: cell-based, Staphylococcus aureus
S. aureus USA500 (MRSA) [11] = assay: MIC, broth microdilution; format: cell-based, Staphylococcus aureus
S. aureus NRS1 (VISA) [12] = assay: MBC, plating onto TSA; format: cell-based, Staphylococcus aureus
S. aureus NRS194 (MRSA) [13] = assay: MBC, plating onto TSA; format: cell-based, Staphylococcus aureus
S. aureus VRS5 (VRSA) [14] = assay: MBC, plating onto TSA; format: cell-based, Staphylococcus aureus
S. aureus NRS1 (VISA) [15] = assay: MIC, broth microdilution; format: cell-based, Staphylococcus aureus
S. aureus USA300 (MRSA) [16] = assay: MIC, broth microdilution; format: cell-based, Staphylococcus aureus
[17] = tested on: human embryonic kidney (HEK293) cell line; assay: In vitro cytotoxicity, MTS assay; settings: 40 μg/mL
S. aureus NRS19 (VISA) [18] = assay: MIC, broth microdilution; format: cell-based, Staphylococcus aureus
S. aureus USA 400 (MRSA) [19] = assay: MIC, broth microdilution; format: cell-based, Staphylococcus aureus
S. aureus USA 400 (MRSA) [20] = assay: MBC, plating onto TSA; format: cell-based, Staphylococcus aureus
S. aureus NRS37 (VISA) [21] = assay: MBC, plating onto TSA; format: cell-based, Staphylococcus aureus
S. aureus NRS194 (MRSA) [22] = assay: MIC, broth microdilution; format: cell-based, Staphylococcus aureus
[23] = tested on: methicillin-resistant Staphylococcus aureus (MRSA) ATCC 43300; assay: MIC, broth microdilution; format: cell-based; settings: MRSA ATCC 43300
[24] = tested on: S. aureus ATCC 43300 (MRSA); assay: MBC, plating onto TSA; format: cell-based, Staphylococcus aureus
S. aureus NRS37 (VISA) [25] = assay: MIC, broth microdilution; format: cell-based, Staphylococcus aureus
S. aureus NRS119 (MRSA) [26] = assay: MIC, broth microdilution; format: cell-based, Staphylococcus aureus
S. aureus NRS107 (MRSA) [27] = assay: MBC, plating onto TSA; format: cell-based, Staphylococcus aureus
[28] = Microsomal stability analysis
MRSA USA300 = assay: Time-kill analysis; format: cell-based, Staphylococcus aureus; settings: MRSA USA300, 3 × MIC, 37 °C
Method in brief: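 Late-log-phase cells diluted to ~1 × 10^8 CFU/mL in MHB and exposed to test compound or vancomycin in triplicate at 37 °C. 20 μL samples taken at 0, 2, 4, 6, 8, 10, 12 and 24 h, serially diluted in PBS, and plated on TSA. Plates incubated 18–20 h at 37 °C, then viable CFU/mL counted. Data given as mean ± standard deviation.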

[29] = Staphylococcus aureus, MRSA|NRS107
[30] = Staphylococcus aureus, MRSA|USA300
[31] = Staphylococcus aureus, NRS19|VISA
[32] = Staphylococcus aureus, MRSA|NRS119
[33] = Staphylococcus aureus, MRSA|USA500
[34] = Staphylococcus aureus, NRS1|VISA
[35] = Staphylococcus aureus, MRSA|NRS194
[36] = Staphylococcus aureus, MRSA|USA400
[37] = Staphylococcus aureus, NRS37|VISA
[38] = Staphylococcus aureus, ATCC43300|MRSA
[39] = human liver microsomes, with NADPH

[H]/N=C(\N)NN=C(C)c1sc(-c2ccc(-c3ccc(C(C)=O)cc3)cc2)nc1C [22d, (E)-2-(1-(2-(4′-Acetyl-[1,1′-biphenyl]-4-yl)-4-methylthiazol-5-yl)ethylidene)hydrazinecarboximidamide]
MIC (S. aureus NRS107 (MRSA) [1]; [29]): 6.3 µg/mL (≈ 16.1 µM) | MBC (S. aureus VRS1 (VRSA) [2]; Staphylococcus aureus, VRSA): 3.1 µg/mL (≈ 7.92 µM) | MIC (S. aureus VRS1 (VRSA) [3]; Staphylococcus aureus, VRSA): 3.1 µg/mL (≈ 7.92 µM) | MBC (S. aureus USA300 (MRSA) [4]; [30]): 6.3 µg/mL (≈ 16.1 µM) | MIC (S. aureus VRS4 (VRSA) [5]; Staphylococcus aureus, VRSA): 1.6 µg/mL (≈ 4.09 µM) | MBC (S. aureus VRS4 (VRSA) [6]; Staphylococcus aureus, VRSA): 3.1 µg/mL (≈ 7.92 µM) | MIC (S. aureus VRS5 (VRSA) [7]; Staphylococcus aureus, VRSA): 6.3 µg/mL (≈ 16.1 µM) | MBC (S. aureus NRS19 (VISA) [8]; [31]): 12.5 µg/mL (≈ 31.9 µM) | MBC (S. aureus NRS119 (MRSA) [9]; [32]): 12.5 µg/mL (≈ 31.9 µM) | MBC (S. aureus USA500 (MRSA) [10]; [33]): 6.3 µg/mL (≈ 16.1 µM) | MIC (S. aureus USA500 (MRSA) [11]; [33]): 6.3 µg/mL (≈ 16.1 µM) | MBC (S. aureus NRS1 (VISA) [12]; [34]): 6.3 µg/mL (≈ 16.1 µM) | MBC (S. aureus NRS194 (MRSA) [13]; [35]): 6.3 µg/mL (≈ 16.1 µM) | MBC (S. aureus VRS5 (VRSA) [14]; Staphylococcus aureus, VRSA): 6.3 µg/mL (≈ 16.1 µM) | MIC (S. aureus NRS1 (VISA) [15]; [34]): 6.3 µg/mL (≈ 16.1 µM) | MIC (S. aureus USA300 (MRSA) [16]; [30]): 6.3 µg/mL (≈ 16.1 µM) | toxicity to mammalian cells (MTS assay) [17]: not toxic; also recorded: improved toxicity profile | MIC (S. aureus NRS19 (VISA) [18]; [31]): 12.5 µg/mL (≈ 31.9 µM) | MIC (S. aureus USA 400 (MRSA) [19]; [36]): 6.3 µg/mL (≈ 16.1 µM) | MBC (S. aureus USA 400 (MRSA) [20]; [36]): 6.3 µg/mL (≈ 16.1 µM) | MBC (S. aureus NRS37 (VISA) [21]; [37]): 6.3 µg/mL (≈ 16.1 µM) | MIC (S. aureus NRS194 (MRSA) [22]; [35]): 6.3 µg/mL (≈ 16.1 µM) | MIC [23, 38]: 6.3 µg/mL (≈ 16.1 µM) | MBC [24, 38]: 6.3 µg/mL (≈ 16.1 µM) | MIC (S. aureus NRS37 (VISA) [25]; [37]): 3.1 µg/mL (≈ 7.92 µM) | MIC (S. aureus NRS119 (MRSA) [26]; [32]): 6.3 µg/mL (≈ 16.1 µM) | MBC (S. aureus NRS107 (MRSA) [27]; [29]): 12.5 µg/mL (≈ 31.9 µM)

[H]/N=C(/N)NN=C(C)c1sc(-c2ccc(C#CCCCC)cc2)nc1C [compound 5, (Z)-2-(1-(2-(4-(Hex-1-yn-1-yl)phenyl)-4-methylthiazol-5-yl)ethylidene) hydrazinecarboximidamide]
MIC (S. aureus NRS107 (MRSA) [1]; NRS107 (MRSA)): 1.4 µg/mL (≈ 3.96 µM) | MBC (S. aureus VRS1 (VRSA) [2]; VRS1 (VRSA)): 1.4 µg/mL (≈ 3.96 µM) | MIC (S. aureus VRS1 (VRSA) [3]; VRS1 (VRSA)): 1.4 µg/mL (≈ 3.96 µM) | MBC (S. aureus USA300 (MRSA) [4]; USA300 (MRSA)): 1.4 µg/mL (≈ 3.96 µM) | NADPH-dependent CLint [28, 39]: 3.7 µL/min/mg | NADPH-dependent T1/2 [28, 39]: >4 h | NADPH-free T1/2 ([28]; human liver microsomes, without NADPH): >4 h | half-life ([28]; pooled human liver microsomes): exceeds 4 hours | MIC (S. aureus VRS4 (VRSA) [5]; VRS4 (VRSA)): 1.4 µg/mL (≈ 3.96 µM) | MBC (S. aureus VRS4 (VRSA) [6]; VRS4 (VRSA)): 2.8 µg/mL (≈ 7.92 µM) | MIC (S. aureus VRS5 (VRSA) [7]; VRS5 (VRSA)): 2.8 µg/mL (≈ 7.92 µM) | MBC (S. aureus NRS19 (VISA) [8]; NRS19 (VISA)): 1.4 µg/mL (≈ 3.96 µM) | MBC (S. aureus NRS119 (MRSA) [9]; NRS119 (MRSA)): 1.4 µg/mL (≈ 3.96 µM) | MBC (S. aureus USA500 (MRSA) [10]; USA500 (MRSA)): 1.4 µg/mL (≈ 3.96 µM) | MIC (S. aureus USA500 (MRSA) [11]; USA500 (MRSA)): 1.4 µg/mL (≈ 3.96 µM) | MBC (S. aureus NRS1 (VISA) [12]; NRS1 (VISA)): 0.7 µg/mL (≈ 1.98 µM) | MBC (S. aureus NRS194 (MRSA) [13]; NRS194 (MRSA)): 1.4 µg/mL (≈ 3.96 µM) | MBC (S. aureus VRS5 (VRSA) [14]; VRS5 (VRSA)): 2.8 µg/mL (≈ 7.92 µM) | MIC (S. aureus NRS1 (VISA) [15]; NRS1 (VISA)): 0.7 µg/mL (≈ 1.98 µM) | MIC (S. aureus USA300 (MRSA) [16]; USA300 (MRSA)): 1.4 µg/mL (≈ 3.96 µM) | time to completely eradicate MRSA growth (MRSA USA300): ≤ 4 h | MIC (S. aureus NRS19 (VISA) [18]; NRS19 (VISA)): 1.4 µg/mL (≈ 3.96 µM) | MIC (S. aureus USA 400 (MRSA) [19]; USA 400 (MRSA)): 1.4 µg/mL (≈ 3.96 µM) | MBC (S. aureus USA 400 (MRSA) [20]; USA 400 (MRSA)): 1.4 µg/mL (≈ 3.96 µM) | MBC (S. aureus NRS37 (VISA) [21]; NRS37 (VISA)): 1.4 µg/mL (≈ 3.96 µM) | MIC (S. aureus NRS194 (MRSA) [22]; NRS194 (MRSA)): 1.4 µg/mL (≈ 3.96 µM) | MIC [23]: 1.4 µg/mL (≈ 3.96 µM) | MBC ([24]; ATCC 43300 (MRSA)): 1.4 µg/mL (≈ 3.96 µM) | MIC (S. aureus NRS37 (VISA) [25]; NRS37 (VISA)): 1.4 µg/mL (≈ 3.96 µM) | MIC (S. aureus NRS119 (MRSA) [26]; NRS119 (MRSA)): 1.4 µg/mL (≈ 3.96 µM) | MBC (S. aureus NRS107 (MRSA) [27]; NRS107 (MRSA)): 1.4 µg/mL (≈ 3.96 µM)

[H]/N=C(\N)NN=C(C)c1sc(-c2ccc(C#CCCCCCCC)cc2)nc1C [compound 7, (E)-2-(1-(4-Methyl-2-[4-(non-1-yn-1-yl)phenyl]thiazol-5-yl)ethylidene)hydrazinecarboximidamide]
MIC [23, 38]: 12.6 µg/mL (≈ 31.9 µM)

CCCCc1ccc(-c2nc(C)c(C(N)=O)s2)cc1 [compound 9, 2-(4-Butylphenyl)-4-methylthiazole-5-carboxamide]
MIC [23, 38]: > 35.1 µg/mL
